The values below come from ChEMBL document CHEMBL1828568, “Novel imaging agents for β-amyloid plaque based on the N-benzoylindole core” (Bioorg Med Chem Lett, 2011).

SMILES strings stand for the structures.

The first assay is described as follows: Binding affinity to amyloid beta fibrils. In outline: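 Competitive binding to Aβ1–40 aggregates, with [125I]TZDM as the radiolabeled reference ligand displaced by unlabeled test compound. Run in triplicate and reported as mean ± SD.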
Consider `CC(C)Cc1ccc([C@@H](C)C(=O)O)cc1` [(R)-IBUPROPHEN], for which affinity was put at a Ki of 11.3 nM.

With `CC(C)Cc1ccc([C@H](C)C(=O)O)cc1` [DEXIBUPROFEN], the affinity, expressed as Ki, was 44.4 nM.

Consider `COc1ccc2cc([C@H](C)C(=O)O)ccc2c1` [NAPROXEN], for which the Ki was found to be 5.7 nM.

Another assay is described as follows: Displacement of [125I]TZDM from amyloid beta (1 to 40) aggregates after 2 hrs by gamma counting. In outline: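 Competition binding against [125I]TZDM as radiolabeled standard, using Aβ1–40 aggregates; run in triplicate, results as mean ± SD.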
`O=C(/C=C/c1ccccc1)n1ccc2cc(O)ccc21`: the affinity, expressed as Ki, was 21.6 nM.

`COc1ccc(/C=C/C(=O)n2ccc3ccccc32)cc1` gave a Ki of 27.3 nM.

The compound `COc1ccc(/C=C/C(=O)n2ccc3cc(Cl)ccc32)cc1` displayed a Ki of 18.1 nM.

For `COc1ccc(/C=C/C(=O)n2ccc3cc(OC)ccc32)cc1`, the Ki worked out at 60.8 nM.

`O=C(/C=C/c1ccccc1)n1ccc2ccccc21` showed a Ki of 15.9 nM.

In turn, `Cc1ccc2c(ccn2C(=O)/C=C/c2ccccc2)c1` showed a Ki of 128 nM.

Compound `COc1ccc(/C=C/C(=O)n2ccc3cc(I)ccc32)cc1` yielded a Ki of 10.2 nM.

Regarding `O=C(/C=C/c1ccccc1)n1ccc2cc(Br)ccc21`, the inhibition constant (Ki) is 18.9 nM.

`O=C(/C=C/c1ccccc1)n1ccc2cc(Cl)ccc21` showed a Ki of 36.4 nM.

Consider `O=C(/C=C/c1ccccc1)n1ccc2cc(F)ccc21`, for which affinity was put at a Ki of 32.7 nM.

`COc1ccc2c(ccn2C(=O)/C=C/c2ccccc2)c1` displayed a Ki of 68.2 nM.

For `COc1ccc(/C=C/C(=O)n2ccc3cc(C)ccc32)cc1`, the Ki was 103 nM.

Regarding `COc1ccc(/C=C/C(=O)n2ccc3cc(F)ccc32)cc1`, the inhibition constant Ki was 32.4 nM.

In turn, `COc1ccc(/C=C/C(=O)n2ccc3cc(Br)ccc32)cc1` yielded a Ki of 25.4 nM.
